Results collected from several papers.
Protocols differ between the studies behind these lines.
PROC: Vitamin K-dependent protein C (PROC, Homo sapiens, UniProt P04070)
HTR2A: 5-hydroxytryptamine receptor 2A (HTR2A, Homo sapiens, UniProt P28223)
PDE5A: cGMP-specific 3',5'-cyclic phosphodiesterase (PDE5A, Homo sapiens, UniProt O76074)

SMILES	target	observed	mode	method	concentration	inhibition [%]
CCOC(=O)c1ccc(OC(=O)CCCCCNC(=N)N)cc1	PROC	enzyme activity	inhibitor	–	10 µM	99
Cn1cc(-c2cccc(N3CCc4c(sc5c4CC(C)(C)C5)C3=O)c2CO)cc(Nc2ccncn2)c1=O	Sphingosine kinase 1 (SPHK1, Homo sapiens, UniProt Q9NYA1)	enzyme activity	inhibitor	–	1 µM	5
CN(C)C(=O)COC(=O)Cc1ccc(OC(=O)c2ccc(NC(=N)N)cc2)cc1	PROC	enzyme activity	inhibitor	–	10 µM	77
C[C@H]1N=C(c2ccccc2F)c2cc(Br)ccc2-n2cnc(C(=O)O)c21	Kappa-type opioid receptor (OPRK1, Homo sapiens, UniProt P41145)	ligand displacement	–	radioligand	10 µM	52.3
CN(CCN1CCC(OC(=O)Nc2ccccc2-c2ccccc2)CC1)C(=O)c1ccc(CN2CCC(C(N)=O)CC2)cc1	Corticotropin-releasing factor receptor 1 (Rattus norvegicus, UniProt P35353)	ligand displacement	–	radioligand	1 µM	-2
CC(C)N1CCC[C@H]1CNC(=O)c1cn(C2CCCC2)c(=O)c2c1c1ccccc1n2C	Sigma non-opioid intracellular receptor 1 (SIGMAR1, Homo sapiens, UniProt Q99720)	ligand displacement	–	radioligand	10 µM	47
Cn1cc(-c2cc(F)cc(N3CCn4c(cc5c4CCCC5)C3=O)c2CO)cc(Nc2ccc(N3CCN(C4COC4)CC3)cn2)c1=O	Phosphatidylinositol 4-phosphate 3-kinase C2 domain-containing subunit beta (PIK3C2B, Homo sapiens, UniProt O00750)	enzyme activity	inhibitor	–	0.1 µM	10
CCN(CC)CCCC[C@H](NC(=O)[C@H](CC(C)C)NC(=O)[C@H](C)NC(=O)[C@H](Cc1ccccc1)NC(=O)c1ccc(C(C)(C)C)cc1)C(=O)N[C@@H](CO)C(=O)OC	Adenosine receptor A2a (ADORA2A, Homo sapiens, UniProt P29274)	ligand displacement	–	radioligand	10 µM	-2
O[C@H]1[C@H](n2cnc3c(NC(C4CCCCC4)C4CCCCC4)nc(Cl)nc32)[C@H]2C[C@@]2(CCl)[C@H]1O	HTR2A	ligand displacement	–	radioligand	10 µM	21
CC(C)Cn1cnc2c(N)nc3ccccc3c21	Endothelin-1 receptor (EDNRA, Homo sapiens, UniProt P25101)	ligand displacement	–	radioligand	10 µM	8
c1ccc(C(NCCNC(c2ccccc2)c2ccccc2)c2ccccc2)cc1	PDE5A	enzyme activity	inhibitor	–	10 µM	0
CC(C)[C@H](NC(=O)OCc1ccccc1)C(=O)N[C@@H](CCCN=C(N)N)C(=O)N1CCC[C@H]1C(=O)N[C@@H](CCCN=C(N)N)C(=O)CF	Mucosa-associated lymphoid tissue lymphoma translocation protein 1 (MALT1, Homo sapiens, UniProt Q9UDY8)	enzyme activity	inhibitor	–	1 nM	9
COCc1c(-c2cc3cc(C)cc(OC)c3s2)c2c(N)ncnn2c1CN1CCNC(=O)C1	PDE5A	enzyme activity	inhibitor	–	10 µM	8
CC(C)=CCCC1(C)C=Cc2c(O)c3c(c(CC=C(C)C)c2O1)OC12C(=CC4CC1C(C)(C)OC2(C/C=C(/C)C(=O)O)C4O)C3=O (stereo not shown)	Histone-lysine N-methyltransferase EHMT1 (EHMT1, Homo sapiens, UniProt Q9H9B1)	cell-free assay	–	–	10 µM	-4
O=C(Nc1cccnn1)N1CCN([C@@H]2CCOc3cc(C(F)(F)F)ccc32)CC1	PDE5A	enzyme activity	inhibitor	–	20 µM	5
N=C(N)c1ccc2cc(OC(=O)c3ccc(N=C(N)N)cc3)ccc2c1	Caspase-6 (CASP6, Homo sapiens, UniProt P55212)	enzyme activity	inhibitor	–	10 µM	4
OC[C@@]12C[C@@H]1[C@@H](n1cnc3c(NC(C4CCCC4)C4CCCC4)nc(Cl)cc31)[C@H](O)[C@@H]2O	HTR2A	ligand displacement	–	radioligand	10 µM	1
[H]/N=C(/N)c1ccc(NCc2nc3cc(C(=O)N(CCC(=O)O)c4ccccn4)ccc3n2C)cc1	PROC	enzyme activity	inhibitor	–	20 µM	95
C#Cc1n[nH]c2c(-c3cn(C(C)c4ccccn4)c(=O)[nH]c3=O)cc(F)cc12 (stereo not shown)	Cytoplasmic tyrosine-protein kinase BMX (BMX, Homo sapiens, UniProt P51813)	enzyme activity	inhibitor	–	1 µM	0.9
